“Also recorded” adds a separate entry of the source. *1 amine or outer side, *2 acyl side, *3 side chain or, on linkers, in order; H or OH if unused. Where a SMILES comes first, the peptide text is derived from it. Bridges are numbered along the chain shown (N, C = ends). Roman numbers before positions name the chains, in order. [ ]: non-standard residue; d: D form. X2 = O=C(O)CCC(=O)N1C[C@H](N[*:2])[C@@H](C(=O)[*:1])C1; X1 = O=C([C@H]1CCC[C@@H]1N[*:1])[*:2]; S5 = C=CCCC[C@](C)(N)C(=O)O
Key:
proteinase K = proteinase K (Parengyodontium album, UniProt P06873); assay: Protease susceptibility assay; settings: same conditions as t1/2
proteinase K, sequence (P06873 106-384, species assumed): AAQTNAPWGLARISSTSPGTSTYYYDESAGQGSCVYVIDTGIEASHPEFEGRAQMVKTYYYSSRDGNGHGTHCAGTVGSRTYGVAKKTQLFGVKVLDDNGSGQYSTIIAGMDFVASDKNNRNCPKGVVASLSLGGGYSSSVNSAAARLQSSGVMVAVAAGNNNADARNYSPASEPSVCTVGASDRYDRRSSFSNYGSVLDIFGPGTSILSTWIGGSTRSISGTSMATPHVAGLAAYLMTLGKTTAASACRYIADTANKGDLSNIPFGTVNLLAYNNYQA

U937 lymphoma cells = settings: CellTiter-Glo; for effect of caspase inhibitor Q-VD-OPh on loss of U937 viability: 50 μM Q-VD-OPh, 2 hours; for cell viability relative to DMSO control: U937, 10 μM, 24 hours, two independent experiments; for U937 cell viability after 2 hours of treatment: titration, 2 hours serum-free, absence of caspase inhibitor
MDA-MB-468 = assay: Cell killing assay; type: cell-based; settings: MDA-MB-468 (mammary), 10 μM, 24 hours, CellTiter-Glo, two independent experiments
A549 = assay: Cell killing assay; type: cell-based; settings: A549 (lung), 10 μM, 24 hours, CellTiter-Glo, two independent experiments
Procedure, shortened: (§1)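 Human tumour lines grown in RPMI with 10% FBS. Seeded at 1.5×10³ cells/well, then washed with serum-free medium after 24 h. Exposed to 10 μM test compound or DMSO in serum-free medium for 2 h, then FBS added to 10% final, for 24 h total exposure. Viability read as CellTiter-Glo luminescence (intracellular ATP) relative to DMSO; mean ± SD of two independent experiments.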

SW480 = assay: Cell killing assay; type: cell-based; settings: SW480 (colon), 10 μM, 24 hours, CellTiter-Glo, two independent experiments
Procedure, shortened: as §1

MDA-MB-231 = assay: Cell killing assay; type: cell-based; settings: MDA-MB-231 (mammary), 10 μM, 24 hours, CellTiter-Glo, two independent experiments
MEFs = assay: Cell killing assay; type: cell-based, mouse; settings: 10 μM, 24 hours, CellTiter-Glo, two independent experiments
Procedure, shortened: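 Mouse embryonic fibroblasts kept in DME KELSO medium with 10% FBS, 250 μM L-asparagine and 50 μM 2-mercaptoethanol. Given 10 μM test compound or DMSO for 24 h. Viability measured by CellTiter-Glo luminescence (intracellular ATP) relative to DMSO; mean ± SD of two independent experiments.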

LIM-2405 = assay: Cell killing assay; type: cell-based; settings: LIM-2405 (colon), 10 μM, 24 hours, CellTiter-Glo, two independent experiments
Procedure, shortened: as §1

Bcl-2 = Bcl-2 (Homo sapiens, UniProt P10415); assay: SPR solution competition assay; type: binding
Bcl-2, sequence (P10415 1-217 limits assumed): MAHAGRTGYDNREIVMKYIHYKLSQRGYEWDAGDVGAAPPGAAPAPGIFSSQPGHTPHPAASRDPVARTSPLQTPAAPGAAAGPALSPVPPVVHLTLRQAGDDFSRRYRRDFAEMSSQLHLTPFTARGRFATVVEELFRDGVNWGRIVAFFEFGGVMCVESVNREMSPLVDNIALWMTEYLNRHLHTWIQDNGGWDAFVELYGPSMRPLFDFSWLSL

Mcl-1 = Mcl-1 (Homo sapiens, UniProt Q07820); assay: SPR solution competition assay; type: binding
Mcl-1, sequence (Q07820 171-327 limits assumed): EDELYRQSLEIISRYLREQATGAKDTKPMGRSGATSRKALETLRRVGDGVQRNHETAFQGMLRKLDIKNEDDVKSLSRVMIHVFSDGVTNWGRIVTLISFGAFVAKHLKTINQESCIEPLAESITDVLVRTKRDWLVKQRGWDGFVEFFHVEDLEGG

Bcl-xL = Bcl-xL (Homo sapiens, UniProt Q07817); assay: SPR solution competition assay; type: binding
Bcl-xL, sequence (Q07817 1-209 limits assumed, species assumed): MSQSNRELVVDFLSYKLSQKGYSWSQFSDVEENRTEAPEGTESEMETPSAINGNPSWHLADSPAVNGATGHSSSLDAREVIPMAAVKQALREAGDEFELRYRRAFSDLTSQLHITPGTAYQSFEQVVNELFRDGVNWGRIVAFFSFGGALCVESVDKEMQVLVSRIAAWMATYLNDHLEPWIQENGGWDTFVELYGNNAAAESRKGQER

[1] = test system: wild-type mouse embryonic fibroblasts (MEFs); assay: Cytochrome c release assay, permeabilized cells; type: cell-based; settings: digitonin-permeabilized wt MEFs, 10 μM peptide, 1 hour, western blot
[2] = test system: bax−/−/bak−/− mouse embryonic fibroblasts (MEFs); assay: Cytochrome c release assay, permeabilized cells; type: cell-based; settings: digitonin-permeabilized bax−/−/bak−/− MEFs, 10 μM peptide, 1 hour, western blot
[3] = test system: unpermeabilized U937 cells; assay: Cytochrome c release assay, unpermeabilized cells; type: cell-based; settings: unpermeabilized U937, 10 μM peptide, 3 hours at 37°C, western blot

Compound | increase in half-life relative to α-Bim (proteinase K) | effect of caspase inhibitor Q-VD-OPh on loss of U937 viability (U937 lymphoma cells) | cell viability relative to DMSO control (U937 lymphoma cells) | U937 cell viability after 2 hours of treatment (U937 lymphoma cells) | cell viability relative to DMSO control (MDA-MB-468) | cell viability relative to DMSO control (A549) | cell viability relative to DMSO control (SW480) | cell viability relative to DMSO control (MDA-MB-231) | cell viability relative to DMSO control (MEFs) | cell viability relative to DMSO control (LIM-2405) | IC50 (Bcl-2) [nM] | IC50 (Mcl-1) [nM] | IC50 (Bcl-xL) [nM] | cytochrome c release from pellet fraction to soluble cytosolic fraction [1] | cytochrome c release from pellet fraction to soluble cytosolic fraction [2] | location of cytochrome c after treatment of intact cells [3] | increase in half-life relative to the stapled peptide α-1 (proteinase K) [fold]
CC[C@H](C)[C@H](NC(C)=O)C(=O)N[C@@H](Cc1c[nH]c2ccccc12)C(=O)N[C@H](C(=O)N[C@@H](C)C(=O)N[C@@H](CCC(N)=O)C(=O)N[C@@H](CCC(=O)O)C(=O)N[C@@H](CC(C)C)C(=O)N[C@@H](CCCNC(=N)N)C(=O)N[C@@]1(C)CCC/C=C\CCC[C@@](C)(C(=O)N[C@@H](Cc2ccccc2)C(=O)N[C@@H](CC(N)=O)C(=O)N[C@@H](C)C(=O)N[C@@H](Cc2ccc(O)cc2)C(=O)N[C@@H](Cc2ccc(O)cc2)C(=O)N[C@@H](C)C(=O)N[C@@H](CCCNC(=N)N)C(=O)N[C@@H](CCCNC(=N)N)C(N)=O)NC(=O)[C@H](CC(=O)O)NC(=O)CNC(=O)[C@H]([C@@H](C)CC)NC1=O)[C@@H](C)CC [α-1, reference compound] | ~ 6 fold | attenuated by Q-VD-OPh | efficiently killing U937 lymphoma cells | significant reduction in cell viability | no significant cell death | no significant cell death | no significant cell death | no significant cell death | essentially no effect | no significant cell death |  |  |  |  |  |  | 
C=CCCC[C@](C)(NC(=O)[C@H](CC(=O)O)NC(=O)CNC(=O)[C@@H](NC(=O)[C@](C)(CCCC=C)NC(=O)[C@H](CCCNC(=N)N)NC(=O)[C@H](CC(C)C)NC(=O)[C@H](CCC(=O)O)NC(=O)[C@H](CCC(N)=O)NC(=O)[C@H](C)NC(=O)[C@@H](NC(=O)[C@H](Cc1c[nH]c2ccccc12)NC(=O)[C@@H](NC(C)=O)[C@@H](C)CC)[C@@H](C)CC)[C@@H](C)CC)C(=O)N[C@@H](Cc1ccccc1)C(=O)N[C@@H](CC(N)=O)C(=O)N[C@@H](C)C(=O)N[C@@H](Cc1ccc(O)cc1)C(=O)N[C@@H](Cc1ccc(O)cc1)C(=O)N[C@@H](C)C(=O)N[C@@H](CCCNC(=N)N)C(=O)N[C@@H](CCCNC(=N)N)C(N)=O [α-1-LIN] |  |  |  |  |  |  |  |  |  |  | 189 | 4 | 80 |  |  |  | 
CC[C@H](C)[C@H](NC(C)=O)C(=O)N[C@H]1CCC[C@@H]1C(=O)N[C@H](C(=O)N[C@@H](C)C(=O)N[C@@H](CCC(N)=O)C(=O)N[C@H]1CN(C(=O)CCC(=O)O)C[C@@H]1C(=O)N[C@@H](CC(C)C)C(=O)N[C@@H](CCCNC(=N)N)C(=O)N[C@H]1CCC[C@@H]1C(=O)N[C@H](C(=O)NCC(=O)N[C@@H](CC(=O)O)C(=O)N[C@H]1CCC[C@@H]1C(=O)N[C@@H](Cc1ccccc1)C(=O)N[C@@H](CC(N)=O)C(=O)N[C@H]1CCC[C@@H]1C(=O)N[C@@H](Cc1ccc(O)cc1)C(=O)N[C@@H](Cc1ccc(O)cc1)C(=O)N[C@@H](C)C(=O)N[C@@H](CCCNC(=N)N)C(=O)N[C@@H](CCCNC(=N)N)C(N)=O)[C@@H](C)CC)[C@@H](C)CC [α/β-2] (I: LR[X1]IGD[X1]FN[X1]YYARR-NH2 / II: Ac-I[X1]IAQ; linker I:N-II:C via X2) |  |  |  |  |  |  |  |  |  |  |  |  |  | Slightly less cytochrome c release; also recorded: able to induce cytochrome c release | but not in bax^−/−/bak^−/− MEFs | cytochrome c exclusively in the pellet | 
CC[C@H](C)[C@H](NC(C)=O)C(=O)N[C@H]1CCC[C@@H]1C(=O)N[C@H](C(=O)N[C@@H](C)C(=O)N[C@@H](CCC(N)=O)C(=O)N[C@H]1CN(C(=O)CCC(=O)O)C[C@@H]1C(=O)N[C@@H](CC(C)C)C(=O)N[C@@H](CCCNC(=N)N)C(=O)N[C@@]1(C)CCC/C=C\CCC[C@@](C)(C(=O)N[C@@H](Cc2ccccc2)C(=O)N[C@@H](CC(N)=O)C(=O)N[C@H]2CCC[C@@H]2C(=O)N[C@@H](Cc2ccc(O)cc2)C(=O)N[C@@H](Cc2ccc(O)cc2)C(=O)N[C@@H](C)C(=O)N[C@@H](CCCNC(=N)N)C(=O)N[C@@H](CCCNC(=N)N)C(N)=O)NC(=O)[C@H](CC(=O)O)NC(=O)CNC(=O)[C@H]([C@@H](C)CC)NC1=O)[C@@H](C)CC [α/β-1] (I: LR[S5]IGD[S5]FN[X1]YYARR-NH2 / II: Ac-I[X1]IAQ; staple (Z) I:3-I:7; linker I:N-II:C via X2) | > 500 fold | attenuated by Q-VD-OPh | potently impacted U937 lymphoma cell viability | significant reduction in cell viability | no significant cell death | no significant cell death | no significant cell death | no significant cell death | essentially no effect | no significant cell death |  |  |  | able to induce cytochrome c release | but not in bax^−/−/bak^−/− MEFs | most of the cytochrome c was present in the soluble fraction | > 90

From publication PMC4687753 (Journal of the American Chemical Society, 2015)
